Assay outcomes (PubChem)
The list is not random: actives were taken first. Their share in the collection is about 4%.
C2C12 statin – suppressors of statin myotoxicity in C2C12 myotubes, primary screen, cell-based, single point, plate reader; C2C12 myotubes + simvastatin, ATP luminescence, 48 h; scaled: DMSO 0, geranylgeraniol control 100; rescue of ATP level, % at 7.49 µM; 330,000 compounds, 0.78% hits;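 active = mean ATP rescue above about 67%, or every replicate alone reaching that limit, limit read from the data, passing the limit was not always enough; inconclusive = no clear call, values can overlap the other calls; inactive = mean under the limit and some replicate under it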;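 note: myotubes were challenged with 10 µM simvastatin during compound exposure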
E-selectin induc – E-selectin induction in HUVECs, primary screen, imaging, HUVEC, immunofluorescence imaging, single point | P16581 | normalized: neutral wells 0, TNF-alpha wells 100 | activation, % at 7.58 µM | 260,000 compounds, 0.37% hits;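 active = mean E-selectin-positive cell signal at least 10% of the positive control, reached in at least 60% of replicates, without over 20% cell loss; inconclusive = no rule given, readout overlaps actives, possibly toxicity-flagged; inactive = the rest, including those meeting only one limit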
Target sequence (P16581 whole entry, looked up): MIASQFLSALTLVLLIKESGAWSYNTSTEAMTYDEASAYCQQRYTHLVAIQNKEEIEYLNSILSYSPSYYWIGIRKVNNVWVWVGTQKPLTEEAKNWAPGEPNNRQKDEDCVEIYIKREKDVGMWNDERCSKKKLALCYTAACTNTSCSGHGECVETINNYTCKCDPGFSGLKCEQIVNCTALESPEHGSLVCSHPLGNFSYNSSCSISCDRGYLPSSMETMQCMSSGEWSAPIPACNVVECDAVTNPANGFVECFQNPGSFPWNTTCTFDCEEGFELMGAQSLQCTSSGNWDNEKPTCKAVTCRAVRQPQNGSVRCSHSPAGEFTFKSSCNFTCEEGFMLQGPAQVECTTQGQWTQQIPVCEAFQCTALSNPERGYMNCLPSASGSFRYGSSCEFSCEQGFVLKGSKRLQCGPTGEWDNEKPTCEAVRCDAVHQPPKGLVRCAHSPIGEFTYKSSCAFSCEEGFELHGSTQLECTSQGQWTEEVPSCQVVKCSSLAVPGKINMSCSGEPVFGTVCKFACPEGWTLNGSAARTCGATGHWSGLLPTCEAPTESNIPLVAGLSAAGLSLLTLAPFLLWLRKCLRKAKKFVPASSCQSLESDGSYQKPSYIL
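Read-out basis: % PE-positive cells; Test system: HUVEC primary endothelial cells; Technique: immunofluorescence imaging; Dosing: single-point compound dose.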
SIRT5 block – SIRT5 desuccinylase inhibitors, primary screen, biochemical, fluorescence imaging, single point, set 5; NAD-dependent protein deacylase sirtuin-5, mitochondrial (Homo sapiens), Q9NXA8; Purified SirT5, succinyl-peptide AMC, trypsin-coupled fluorescence; inhibition, % at 15 µM; 330,000 compounds, 1.1% hits; AID 652115, 2013; in the data active = inhibition above about 15%; inconclusive = no clear call, values can overlap the other calls
FGF22 binding – binders of human FGF22 protein, primary screen, FGF22 synaptogenesis inhibitor project, biophysical, thermal shift, single point; recombinant FGF22 thermal shift, SYPRO orange fluorescence; percent of sucrose octasulfate shift, DMSO zero; activity (Tm shift, normalised), % at 9.99 µM; 340,000 compounds, 1.5% hits; AID 651658, 2012;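 active = mean Tm shift, scaled 0 neutral to 100 positive control, at about 1.3% or above, every replicate too, limit read from the data; inconclusive = no clear call, values can overlap the other calls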
Target sequence (Q9HCT0 whole entry, looked up): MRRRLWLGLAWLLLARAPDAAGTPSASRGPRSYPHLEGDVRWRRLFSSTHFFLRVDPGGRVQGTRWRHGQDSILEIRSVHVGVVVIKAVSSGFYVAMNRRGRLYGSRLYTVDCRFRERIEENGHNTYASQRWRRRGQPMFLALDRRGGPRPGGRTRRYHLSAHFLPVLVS
Ecoli rRNA inh – reduced GFP signal of wild-type E. coli, primary screen, bacterial rRNA inhibitor project, GFP/RFP fluorescence, OD600, single point. E. coli WT GFP vs humanized-ribosome RFP mutants, 24 h; active compounds read low; DMSO median 0, no signal -100. GFP signal change (wild-type ribosome), % (concentration not given with the values). 350,000 compounds, 1.6% hits. AID 720706, 2013;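 active = significant combined selectivity score with lowered wild-type GFP, culture density cut under 30%, mutant RFP and density less affected; inactive = any of these conditions unmet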
FN deposition inh – inhibitors of fibronectin matrix deposition, primary screen, AH1F cells, Alexa488-fibronectin fluorescence, plate reader; AH1F fibroblasts, overnight; inhibition, % at 12.6 µM; 350,000 compounds, 0.086% hits;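 active = mean inhibition across replicates of 30% or more, regardless of how many single replicates reach that level; inconclusive = mean under 30% yet at least half of replicates reach 30%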
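Material: AH1F fibroblast monolayer depositing Alexa488-labelled fibronectin into matrix | Input: 10000 AH1F cells/well | Medium: DMEM plus 2% serum, read in PBS | Reagent: Alexa488-fibronectin, 24 nM final in well | Compound dosing: One dose per compound, pinned | Schedule: 1 h adhesion, overnight exposure | Measured by: Fluorescence at 485 nm excitation, 525 nm emission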
Large screens that a line does not name were inactive; ! = not confirmed by another sample.

C[C@H]1CN([C@@H](C)CO)S(=O)(=O)c2ccc(C#CC(C)(C)O)cc2O[C@@H]1CN(C)Cc1ccc(-c2ccccc2)cc1	SIRT5 block 20
N#Cc1nc(-c2ccco2)oc1NCCCn1ccnc1	C2C12 statin 129 (no result: E-selectin induc, SIRT5 block, FGF22 binding, Ecoli rRNA inh, FN deposition inh)
O=C(C[C@@H]1CC[C@@H]2[C@H](COC[C@H](O)CN2CC2CCOCC2)O1)N1CCOCC1	none
c1ccc(-c2csc(NC3=NCCCCC3)n2)cc1	none (no result: C2C12 statin)
C[C@@H]1CN([C@@H](C)CO)C(=O)c2cc(-c3cccc(F)c3)cnc2O[C@H]1CN(C)C	SIRT5 block 20
COc1ccc(S(=O)(=O)N(C)C[C@@H]2OCCCC[C@@H](C)Oc3ccc(NS(=O)(=O)c4ccc(F)cc4)cc3C(=O)N([C@@H](C)CO)C[C@@H]2C)cc1	SIRT5 block 20
CC(=O)N(C)C[C@@H]1[C@H](c2ccc(-c3cccc(C#N)c3)cc2)[C@H](CO)N1C(C)=O	none (no result: C2C12 statin, FGF22 binding)
Cc1cccc2nc(-c3cccnc3)c(Nc3ccccc3)n12	Ecoli rRNA inh -36.0 (no result: E-selectin induc)
COc1ccccc1C1=NC(c2ccc(C)cc2)N=C1C (stereo not given)	FGF22 binding 44 (no result: C2C12 statin, E-selectin induc, Ecoli rRNA inh)
CCc1nnc(NS(=O)(=O)c2ccc(NC(=S)NC(=O)/C=C/c3ccccc3)cc2)s1	Ecoli rRNA inh -37 (no result: C2C12 statin, E-selectin induc)
C[C@@H]1CN([C@@H](C)CO)S(=O)(=O)c2ccc(-c3ccncc3)cc2O[C@H]1CN(C)C(=O)CC1CC1	none (no result: FN deposition inh)
CC(C)C[C@H]1COc2cccc(N3CCOCC3)c2S(=O)(=O)N1	none (no result: C2C12 statin)
O=C1NC(Cc2ccc(O)cc2)c2nc3ccc(Br)cc3c(=O)n2-c2cc3ccccc3cc21 (stereo not given)	none (no result: E-selectin induc, Ecoli rRNA inh)
CCCNC(=O)[C@H]1[C@H](CO)[C@H]2Cn3c(ccc(-c4ccc(OC)cc4)c3=O)[C@H]2N1CCC	SIRT5 block 16 (no result: FN deposition inh)
COc1cc(/C=N/OCC(=O)Nc2cc(C)on2)ccc1OCc1ccccc1	SIRT5 block 28 (no result: C2C12 statin, E-selectin induc)
CN(C)CC(=O)Nc1ccc2c(c1)[C@H]1C[C@H](CC(=O)NC3CCCCC3)O[C@@H](CO)[C@H]1O2	none (no result: FN deposition inh)
CC(NC(=O)C(c1ccccc1)c1ccccc1)C(=O)N1CCCCC1 (stereo not given)	FGF22 binding 43 (no result: C2C12 statin, E-selectin induc, SIRT5 block, FN deposition inh)
O=C(Cn1cnc2ccccc2c1=O)NCC(=O)N1CCOCC1	none (no result: C2C12 statin, E-selectin induc, FN deposition inh)
O=C(NN1C(=O)/C(=C/C=C/c2ccco2)SC1=S)c1ccccc1O	SIRT5 block 45.7
CCc1nnc(NS(=O)(=O)c2ccc(NC(=O)/C=C/C(=O)O)cc2)s1	none
C[C@@H]1CN([C@H](C)CO)C(=O)Cc2cc(NS(=O)(=O)c3ccc(Cl)cc3)ccc2O[C@H]1CN(C)C(=O)Nc1ccc2c(c1)OCO2	none (no result: SIRT5 block, FGF22 binding, FN deposition inh)
COc1ccc(S(=O)(=O)N(C)C[C@@H]2OCCCC[C@@H](C)Oc3ccc(NS(=O)(=O)c4ccc(F)cc4)cc3C(=O)N([C@H](C)CO)C[C@@H]2C)cc1	none
C[C@@H]1CN([C@H](C)CO)C(=O)c2cc(NC(=O)C3CC3)ccc2O[C@@H]1CN(C)Cc1ccc(Oc2ccccc2)cc1	none (no result: E-selectin induc, FN deposition inh)
CC(C)OC(=O)N(C)C[C@@H]1OCc2cn(nn2)CCCC(=O)N([C@@H](C)CO)C[C@@H]1C	SIRT5 block 15.7
COc1ccc(Cc2noc(CN3CCN(Cc4cccc(Cl)c4)CC3)n2)cc1OC	FGF22 binding 44 (no result: C2C12 statin, E-selectin induc, FN deposition inh)
O=c1[nH]c2ccccc2c2ccc(Cl)cc12	none (no result: C2C12 statin)
CCS(=O)(=O)N1CCC2(CC1)CN(C(=O)c1ccc(F)cc1)[C@@H](CO)c1[nH]c3cc(OC)ccc3c12	none (no result: C2C12 statin, FN deposition inh)
Cc1ccc(NC(=O)CSc2nc3[nH]ncc3c(=O)[nH]2)cc1	FGF22 binding 44 (no result: E-selectin induc, Ecoli rRNA inh)
Cc1ccc(S(=O)(=O)Nc2ccc3c(c2)C(=O)N([C@H](C)CO)C[C@H](C)[C@@H](CN(C)C(=O)Nc2ccc4c(c2)OCO4)OCCCC[C@H](C)O3)cc1	none (no result: C2C12 statin)
O=C(CCN1CCOCC1)NNC(=S)NC(=O)c1ccc(Br)cc1	none (no result: C2C12 statin)
COc1ccc(C#Cc2ccc([C@H]3[C@H]4CN(C(=O)c5ccncc5)CCCCN4[C@H]3CO)cc2)cc1	C2C12 statin 98 (no result: FN deposition inh)
CN1c2ccc(-c3ccccc3F)cc2[C@@H]2[C@@H](CCN2S(=O)(=O)c2ccc(F)cc2)[C@@H]1CO	none (no result: FGF22 binding)
COc1cc2c(C(=O)NCCCN3CCN(c4cccc(Cl)c4)CC3)cn(C)c(=O)c2cc1OC	C2C12 statin 122 (no result: E-selectin induc, SIRT5 block, FGF22 binding, Ecoli rRNA inh)
COc1cc(C2c3sc(=O)[nH]c3SC3C4CCC(C4)C23)ccc1O (stereo not given)	Ecoli rRNA inh -32 (no result: C2C12 statin, E-selectin induc, FN deposition inh)
FC(F)(F)COc1nc(N/N=C/c2cccnc2)nc(N2CCCCC2c2ccccn2)n1 (stereo not given)	Ecoli rRNA inh -33.4
O=S(=O)(N[C@@H]1CC[C@@H](CCn2cc(Cc3ccccc3)nn2)O[C@@H]1CO)c1ccccc1F	none
O=C(c1ccc(F)cc1)N1CC(=O)N2[C@H](C1)[C@@H](c1ccc(-c3ccccc3)cc1)[C@@H]2CO	none (no result: C2C12 statin, FGF22 binding, FN deposition inh)
CC(C)OC(=O)CSc1nc(Cc2cccs2)nc2ccccc12	FGF22 binding 44.2 (no result: C2C12 statin, E-selectin induc)
COc1ccc(S(=O)(=O)Nc2cccc3c2O[C@H](CN(C)S(=O)(=O)c2cn(C)cn2)[C@@H](C)CN([C@@H](C)CO)C3=O)cc1	none
O=C(Nc1cccc(C(F)(F)F)c1)C1CCN(S(=O)(=O)c2cnc[nH]2)CC1	C2C12 statin 107 (no result: E-selectin induc, SIRT5 block, FGF22 binding, Ecoli rRNA inh)
O=C(NC[C@@H]1[C@@H](c2ccccc2)[C@@H](CO)N1C(=O)Cc1cccnc1)C1CC1	SIRT5 block 17
CC(=O)Nc1cccc(C(=O)OCC(=O)c2ccccc2Cl)c1	Ecoli rRNA inh -24 (no result: C2C12 statin, E-selectin induc, FN deposition inh)
COC(=O)[C@]12CCCCC=C1N(Cc1cccc3ccccc13)C(=O)[C@H](CC(=O)NCC1CCCCC1)C2	SIRT5 block 22.0 (no result: C2C12 statin, FGF22 binding)
C/C=C/c1ccc([C@@H]2[C@@H](CO)N(C(C)=O)[C@H]2CN(C(=O)COC)C(C)C)cc1	SIRT5 block 33.5
COc1ccc(N=c2oc3c(OC)cccc3cc2C(=O)NCc2ccco2)cc1OC	none (no result: E-selectin induc, SIRT5 block, FGF22 binding, Ecoli rRNA inh, FN deposition inh)
CC(C)NC(=O)N(C)C[C@H]1Oc2ccc(NC(=O)CCC(F)(F)F)cc2CC(=O)N([C@H](C)CO)C[C@H]1C	none (no result: FN deposition inh)
N/C(=N\c1nc2ccccc2o1)NC(=O)c1ccc(F)cc1	C2C12 statin 83 (no result: E-selectin induc, SIRT5 block, FGF22 binding, Ecoli rRNA inh)
N#Cc1c(-c2ccncc2)c2c([nH]c1=O)-c1ccccc1OC2	none (no result: C2C12 statin, E-selectin induc, Ecoli rRNA inh)
C[C@H](CO)N1C[C@H](C)[C@@H](CN(C)S(C)(=O)=O)Oc2ccc(NC(=O)CCN3CCOCC3)cc2C1=O	SIRT5 block 23.4!
